How the values were obtained:
[1] = molecular target: T1, Vascular endothelial growth factor receptor 2 (Homo sapiens, UniProt P35968); experiment: Inhibition of recombinant VEGFR-2 kinase domain by homogeneous time-resolved fluorescence assay
[2] = molecular target: T1, Vascular endothelial growth factor receptor 2; experiment: Inhibition of VEGFR-2 kinase
How it was run: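 HTRF KinEASE assay with recombinant VEGFR-2 kinase domain. Enzyme, ATP and substrate levels were optimised per kit. TR-FRET signal read after detection reagents. IC50 from dose–response curves.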

[3] = Metabolic stability in human liver microsomes assessed as compound remaining at 10 uM after 30 mins by LC/MS/MS method; type: ADME, Microsome; settings: read-out: Stability
CYP1A2 = molecular target: T2, CYP1A2 (Homo sapiens, UniProt P05177); experiment: Inhibition of recombinant human CYP1A2 assessed as remaining activity at 10 uM after 20 mins by fluorescence assay; type: ADME; settings: read-out: Activity
T2 sequence (P05177 whole entry): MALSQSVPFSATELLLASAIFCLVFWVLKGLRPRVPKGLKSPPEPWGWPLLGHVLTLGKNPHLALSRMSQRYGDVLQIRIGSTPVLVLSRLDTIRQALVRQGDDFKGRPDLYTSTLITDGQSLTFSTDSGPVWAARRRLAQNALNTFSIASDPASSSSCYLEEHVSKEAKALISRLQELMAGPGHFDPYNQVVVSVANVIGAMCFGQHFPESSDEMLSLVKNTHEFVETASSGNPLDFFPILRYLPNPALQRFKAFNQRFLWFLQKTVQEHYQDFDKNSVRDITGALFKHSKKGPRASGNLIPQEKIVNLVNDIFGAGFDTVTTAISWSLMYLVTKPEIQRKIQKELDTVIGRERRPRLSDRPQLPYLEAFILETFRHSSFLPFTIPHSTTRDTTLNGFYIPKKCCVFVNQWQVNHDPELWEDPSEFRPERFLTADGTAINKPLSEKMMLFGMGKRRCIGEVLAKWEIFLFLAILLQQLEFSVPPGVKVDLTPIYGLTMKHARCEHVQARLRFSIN

CYP2D6 = CYP2D6 (Homo sapiens, UniProt P10635); experiment: Inhibition of recombinant human CYP2D6 assessed as remaining activity at 10 uM after 20 mins by fluorescence assay; type: ADME; settings: read-out: Activity
CYP3A4 = CYP3A4 (Homo sapiens, UniProt P08684); experiment: Inhibition of recombinant human CYP3A4 assessed as remaining activity at 10 uM after 20 mins by fluorescence assay; type: ADME; settings: read-out: Activity
CYP2C9 = CYP2C9 (Homo sapiens, UniProt P11712); experiment: Inhibition of recombinant human CYP2C9 assessed as remaining activity at 10 uM after 20 mins by fluorescence assay; type: ADME; settings: read-out: Activity
CYP2C19 = CYP2C19 (Homo sapiens, UniProt P33261); experiment: Inhibition of recombinant human CYP2C19 assessed as remaining activity at 10 uM after 20 mins by fluorescence assay; type: ADME; settings: read-out: Activity
HUVEC [4] = experiment: Antiproliferative activity against Vegf-stimulated HUVEC at 10 uM after 24 hrs by WST-1 assay relative to control; type: functional, Homo sapiens
How it was run: (§1)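 Pooled HUVECs grown in 1:1 EBM-2 with EGM-2 supplements, used at passage eight or lower. Seeded at 10,000 cells/well on collagen type I-coated plates. After 24 h, treated 24 h with rhVEGF (20 ng/mL) plus compound. Proliferation read by Premix WST-1 assay.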

HUVEC [5] = experiment: Antiangiogenic activity in HUVEC assessed as tube formation at 1 uM after 16 to 18 hrs by microscopy relative to control; type: functional, Homo sapiens
How it was run: (§2)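 Pooled HUVECs seeded at 40,000/well on wells coated with a 1:1 mix of Matrigel (10 mg/mL) and EBM-2/EGM-2 medium, coating set 1 h at 37 °C. Cells incubated 16–18 h, then fixed. Tube formation imaged by camera and quantified by image analysis.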

HUVEC [6] = experiment: Antiproliferative activity against Vegf-stimulated HUVEC at 1 uM after 24 hrs by WST-1 assay relative to control; type: functional, Homo sapiens; how it was run: as §1
HUVEC [7] = experiment: Antiproliferative activity against Vegf-stimulated HUVEC at 0.1 uM after 24 hrs by WST-1 assay relative to control; type: functional, Homo sapiens; how it was run: as §1
HUVEC [8] = experiment: Antiangiogenic activity in HUVEC assessed as tube formation at 10 uM after 16 to 18 hrs by microscopy relative to control; type: functional, Homo sapiens; how it was run: as §2
[9] = Metabolic stability in human liver microsomes assessed as compound remaining at 2 uM after 30 mins by LC/MS/MS method; type: ADME, Microsome; settings: read-out: Stability
How it was run: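 Human liver microsomes (0.5 mg/ml) in 100 mM potassium phosphate pH 7.4, test compound final 2 µM. Pre-incubated 5 min at 37 °C, then started with NADPH regenerating solution. Stopped at a single 30 min point with 3 volumes ice-cold acetonitrile containing imipramine (80 ng/ml) as internal standard. Samples vortexed, centrifuged and analysed by LC/MS/MS.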

T1 sequence (P35968 whole entry, the tested form may be a part): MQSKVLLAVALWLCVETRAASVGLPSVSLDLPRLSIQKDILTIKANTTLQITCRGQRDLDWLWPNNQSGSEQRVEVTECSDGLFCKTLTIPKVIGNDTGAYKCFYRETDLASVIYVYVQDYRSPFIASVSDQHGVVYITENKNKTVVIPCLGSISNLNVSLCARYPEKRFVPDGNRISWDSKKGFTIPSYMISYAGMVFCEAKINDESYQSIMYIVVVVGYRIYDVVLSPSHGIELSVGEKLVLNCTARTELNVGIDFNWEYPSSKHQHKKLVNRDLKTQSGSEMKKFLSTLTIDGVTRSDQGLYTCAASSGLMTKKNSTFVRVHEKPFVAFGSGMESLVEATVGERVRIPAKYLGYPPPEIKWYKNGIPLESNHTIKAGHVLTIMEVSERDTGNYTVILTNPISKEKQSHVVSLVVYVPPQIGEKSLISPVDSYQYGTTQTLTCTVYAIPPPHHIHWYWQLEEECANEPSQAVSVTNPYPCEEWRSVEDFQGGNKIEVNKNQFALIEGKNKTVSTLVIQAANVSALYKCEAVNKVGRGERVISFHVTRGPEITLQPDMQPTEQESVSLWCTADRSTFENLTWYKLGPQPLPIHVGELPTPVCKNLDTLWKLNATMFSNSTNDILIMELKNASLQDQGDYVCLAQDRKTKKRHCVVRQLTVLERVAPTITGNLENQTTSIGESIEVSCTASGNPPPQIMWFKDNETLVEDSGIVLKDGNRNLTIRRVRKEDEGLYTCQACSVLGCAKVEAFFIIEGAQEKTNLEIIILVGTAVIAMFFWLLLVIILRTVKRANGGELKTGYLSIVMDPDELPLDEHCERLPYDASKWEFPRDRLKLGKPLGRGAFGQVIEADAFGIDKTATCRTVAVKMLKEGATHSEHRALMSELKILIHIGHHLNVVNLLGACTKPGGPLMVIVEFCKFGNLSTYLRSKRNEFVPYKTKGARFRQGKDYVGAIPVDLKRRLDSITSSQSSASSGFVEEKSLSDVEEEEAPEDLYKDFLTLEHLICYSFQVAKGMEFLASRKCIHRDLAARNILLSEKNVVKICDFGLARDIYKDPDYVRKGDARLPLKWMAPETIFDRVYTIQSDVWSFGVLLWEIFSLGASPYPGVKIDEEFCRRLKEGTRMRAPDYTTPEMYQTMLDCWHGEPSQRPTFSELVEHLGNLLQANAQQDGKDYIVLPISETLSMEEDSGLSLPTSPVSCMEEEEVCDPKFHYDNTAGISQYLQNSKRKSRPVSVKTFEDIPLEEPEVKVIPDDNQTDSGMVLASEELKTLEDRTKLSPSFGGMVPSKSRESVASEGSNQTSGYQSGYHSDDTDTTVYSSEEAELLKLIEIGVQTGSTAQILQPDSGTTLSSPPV
Chain of CYP2C19 (P33261 whole entry): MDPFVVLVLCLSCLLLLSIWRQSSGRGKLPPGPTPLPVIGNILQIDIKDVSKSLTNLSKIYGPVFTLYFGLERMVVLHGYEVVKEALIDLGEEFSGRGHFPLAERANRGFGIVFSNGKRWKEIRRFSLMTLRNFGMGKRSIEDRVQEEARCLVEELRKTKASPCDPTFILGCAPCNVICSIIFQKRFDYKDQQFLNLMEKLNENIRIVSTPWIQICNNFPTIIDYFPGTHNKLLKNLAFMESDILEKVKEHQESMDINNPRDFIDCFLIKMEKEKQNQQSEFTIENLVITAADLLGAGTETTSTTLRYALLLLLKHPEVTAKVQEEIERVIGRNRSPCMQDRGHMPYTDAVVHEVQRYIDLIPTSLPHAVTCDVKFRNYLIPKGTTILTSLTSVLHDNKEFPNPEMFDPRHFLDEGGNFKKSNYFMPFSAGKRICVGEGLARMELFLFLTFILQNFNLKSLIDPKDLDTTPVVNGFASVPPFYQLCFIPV
Chain of CYP3A4 (P08684 whole entry): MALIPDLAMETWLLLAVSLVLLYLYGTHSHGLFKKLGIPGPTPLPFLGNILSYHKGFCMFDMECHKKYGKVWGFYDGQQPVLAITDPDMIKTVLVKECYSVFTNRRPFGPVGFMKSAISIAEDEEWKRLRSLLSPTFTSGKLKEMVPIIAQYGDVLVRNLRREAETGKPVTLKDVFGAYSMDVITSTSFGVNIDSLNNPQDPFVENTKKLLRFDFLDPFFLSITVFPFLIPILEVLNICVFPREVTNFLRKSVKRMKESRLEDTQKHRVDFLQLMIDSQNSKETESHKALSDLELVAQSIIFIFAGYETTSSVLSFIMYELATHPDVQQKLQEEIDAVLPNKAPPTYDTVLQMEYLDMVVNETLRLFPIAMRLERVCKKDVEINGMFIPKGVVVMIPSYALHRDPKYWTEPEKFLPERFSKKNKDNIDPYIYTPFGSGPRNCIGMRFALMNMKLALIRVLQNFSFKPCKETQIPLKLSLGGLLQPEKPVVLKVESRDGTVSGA
Chain of CYP2D6 (P10635 whole entry): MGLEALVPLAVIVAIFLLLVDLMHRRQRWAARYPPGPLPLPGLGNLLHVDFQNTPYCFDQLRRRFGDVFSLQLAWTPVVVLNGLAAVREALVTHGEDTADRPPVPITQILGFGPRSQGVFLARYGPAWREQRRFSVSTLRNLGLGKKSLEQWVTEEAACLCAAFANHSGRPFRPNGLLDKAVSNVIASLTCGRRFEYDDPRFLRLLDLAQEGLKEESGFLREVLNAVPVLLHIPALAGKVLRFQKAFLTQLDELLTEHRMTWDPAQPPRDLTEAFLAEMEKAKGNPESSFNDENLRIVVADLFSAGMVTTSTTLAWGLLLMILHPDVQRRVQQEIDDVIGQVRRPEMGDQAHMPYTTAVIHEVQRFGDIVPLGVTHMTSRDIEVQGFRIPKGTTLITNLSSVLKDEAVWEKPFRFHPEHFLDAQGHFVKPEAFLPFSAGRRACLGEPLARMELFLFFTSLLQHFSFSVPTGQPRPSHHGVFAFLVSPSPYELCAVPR
Chain of CYP2C9 (P11712 whole entry): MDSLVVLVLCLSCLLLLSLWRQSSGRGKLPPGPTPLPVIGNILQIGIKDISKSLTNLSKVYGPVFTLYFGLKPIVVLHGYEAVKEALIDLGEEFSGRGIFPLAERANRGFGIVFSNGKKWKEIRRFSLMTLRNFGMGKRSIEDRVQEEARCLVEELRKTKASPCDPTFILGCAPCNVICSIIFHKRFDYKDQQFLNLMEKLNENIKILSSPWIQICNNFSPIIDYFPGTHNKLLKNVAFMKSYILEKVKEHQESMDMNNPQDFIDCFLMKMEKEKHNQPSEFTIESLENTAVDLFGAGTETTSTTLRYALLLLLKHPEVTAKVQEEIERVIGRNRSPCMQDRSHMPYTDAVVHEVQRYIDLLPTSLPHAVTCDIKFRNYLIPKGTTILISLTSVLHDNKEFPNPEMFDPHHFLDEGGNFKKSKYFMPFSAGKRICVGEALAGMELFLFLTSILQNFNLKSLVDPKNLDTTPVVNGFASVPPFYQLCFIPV

| Compound | IC50 [1] | further results |
| --- | --- | --- |
| CN1CCc2nc(-c3cc4ccccc4[nH]c3=O)[nH]c2C1 | 1000 nM | IC50 [2]: 1000 nM |
| O=c1[nH]c2ccccc2cc1-c1nc2c([nH]1)CN(Cc1ccccc1)CC2 | 6000 nM |  |
| O=C(c1cccnc1)N1CCc2nc(-c3cc4c(F)cccc4[nH]c3=O)[nH]c2C1 | 600 nM |  |
| O=C(c1ccc(CN2CCCCC2)cc1)N1CCc2nc(-c3cc4ccccc4[nH]c3=O)[nH]c2C1 | 1.3 nM |  |
| O=C(CN1CCOCC1)N1CCc2nc(-c3cc4ccccc4[nH]c3=O)[nH]c2C1 | 300 nM |  |
| O=C(CN1CCOCC1)N1CCc2nc(-c3cc4c(F)cccc4[nH]c3=O)[nH]c2C1 | 1100 nM |  |
| O=C(CN1CCOCC1)N1CCc2nc(-c3cc4cc(F)ccc4[nH]c3=O)[nH]c2C1 | 4.3 nM |  |
| CN1CCN(CC(=O)N2CCc3nc(-c4cc5ccccc5[nH]c4=O)[nH]c3C2)CC1 | 300 nM |  |
| CN1CCN(CC(=O)N2CCc3nc(-c4cc5c(F)cccc5[nH]c4=O)[nH]c3C2)CC1 | 1050 nM |  |
| COc1ccc2[nH]c(=O)c(-c3nc4c([nH]3)CN(C(=O)CN3CCN(C)CC3)CC4)cc2c1 | 1100 nM |  |
| O=C(CN1CCCCC1)N1CCc2nc(-c3cc4c(F)cccc4[nH]c3=O)[nH]c2C1 | 740 nM |  |
| O=C(CN1CCCCC1)N1CCc2nc(-c3cc4cc(F)ccc4[nH]c3=O)[nH]c2C1 | 8 nM |  |
| O=C(CN1CCCCC1)N1CCc2nc(-c3cc4cc(Cl)ccc4[nH]c3=O)[nH]c2C1 | 22 nM |  |
| O=C(CN1CCCC1)N1CCc2nc(-c3cc4ccccc4[nH]c3=O)[nH]c2C1 | 400 nM |  |
| O=C(Cc1ccccn1)N1CCc2nc(-c3cc4cc(F)ccc4[nH]c3=O)[nH]c2C1 | 0.7 nM |  |
| O=C(Cc1ccncc1)N1CCc2nc(-c3cc4ccccc4[nH]c3=O)[nH]c2C1 | 6.7 nM |  |
| O=C(Cc1ccncc1)N1CCc2nc(-c3cc4cc(F)ccc4[nH]c3=O)[nH]c2C1 | 8.6 nM | remaining at 0.5 h, 10 µM [3]: 93%; activity at 20 min, 10 µM (CYP1A2): 58%; activity at 20 min, 10 µM (CYP2D6): 21%; activity at 20 min, 10 µM (CYP3A4): 33%; activity at 20 min, 10 µM (CYP2C9): 28%; activity at 20 min, 10 µM (CYP2C19): 35% |

Second part, led by results:

| IC50 [1] | Compound | further results |
| --- | --- | --- |
| 600 nM | O=C(OCc1ccccc1)N1CCc2nc(-c3cc4ccccc4[nH]c3=O)[nH]c2C1 |  |
| 5000 nM | O=c1[nH]c2ccccc2cc1-c1nc2c([nH]1)CN(C1CCNCC1)CC2 |  |
| 200 nM | O=C(c1cccnc1)N1CCc2nc(-c3cc4ccccc4[nH]c3=O)[nH]c2C1 |  |
| 1 nM | O=C(c1cccnc1)N1CCc2nc(-c3cc4cc(F)ccc4[nH]c3=O)[nH]c2C1 | remaining at 0.5 h, 10 µM [3]: 96%; activity at 20 min, 10 µM (CYP1A2): 86%; activity at 20 min, 10 µM (CYP2D6): 67%; activity at 20 min, 10 µM (CYP3A4): 83%; activity at 20 min, 10 µM (CYP2C9): 99%; activity at 20 min, 10 µM (CYP2C19): 92% |
| 200 nM | O=C(c1ccncc1)N1CCc2nc(-c3cc4ccccc4[nH]c3=O)[nH]c2C1 |  |
| 800 nM | O=C(c1ccncc1)N1CCc2nc(-c3cc4c(F)cccc4[nH]c3=O)[nH]c2C1 |  |
| 0.3 nM | O=C(c1ccncc1)N1CCc2nc(-c3cc4cc(F)ccc4[nH]c3=O)[nH]c2C1 | remaining at 0.5 h, 10 µM [3]: 99%; Activity (HUVEC [4]): 71%; activity at 20 min, 10 µM (CYP1A2): 96%; activity at 20 min, 10 µM (CYP2D6): 90%; activity at 20 min, 10 µM (CYP3A4): 89%; activity at 20 min, 10 µM (CYP2C9): 53%; Activity (HUVEC [5]): 93%; Activity (HUVEC [6]): 72%; activity at 20 min, 10 µM (CYP2C19): 77%; Activity (HUVEC [7]): 120%; Activity (HUVEC [8]): 62% |
| 4.9 nM | O=C(c1ccc(CN2CCCCC2)cc1)N1CCc2nc(-c3cc4cc(F)ccc4[nH]c3=O)[nH]c2C1 | Activity (HUVEC [4]): 79%; activity at 20 min, 10 µM (CYP1A2): 89%; activity at 20 min, 10 µM (CYP2D6): 100%; activity at 20 min, 10 µM (CYP3A4): 16%; activity at 20 min, 10 µM (CYP2C9): 94%; Activity (HUVEC [5]): 102%; Activity (HUVEC [6]): 82%; remaining at 0.5 h, 2 µM [9]: 92%; activity at 20 min, 10 µM (CYP2C19): 100%; Activity (HUVEC [7]): 92.3%; Activity (HUVEC [8]): 99% |
| 300 nM | CCN(CC)CC(=O)N1CCc2nc(-c3cc4ccccc4[nH]c3=O)[nH]c2C1 |  |
| 35 nM | O=C(CN1CCOCC1)N1CCc2nc(-c3cc4cc(Cl)ccc4[nH]c3=O)[nH]c2C1 |  |
| 760 nM | COc1ccc2[nH]c(=O)c(-c3nc4c([nH]3)CN(C(=O)CN3CCOCC3)CC4)cc2c1 |  |
| 13 nM | CN1CCN(CC(=O)N2CCc3nc(-c4cc5cc(F)ccc5[nH]c4=O)[nH]c3C2)CC1 |  |
| 19 nM | CN1CCN(CC(=O)N2CCc3nc(-c4cc5cc(Cl)ccc5[nH]c4=O)[nH]c3C2)CC1 |  |
| 16 nM | O=C(CN1CCCCC1)N1CCc2nc(-c3cc4ccccc4[nH]c3=O)[nH]c2C1 |  |
| 280 nM | COc1ccc2[nH]c(=O)c(-c3nc4c([nH]3)CN(C(=O)CN3CCCCC3)CC4)cc2c1 |  |
| 1.3 nM | O=C(Cc1ccccn1)N1CCc2nc(-c3cc4ccccc4[nH]c3=O)[nH]c2C1 |  |
| 0.5 nM | O=C(Cc1ccncc1)N1CCc2nc(-c3cc4cc(Cl)ccc4[nH]c3=O)[nH]c2C1 |  |
| 2.1 nM | Cc1cccc(NC(=O)N2CCc3nc(-c4cc5ccccc5[nH]c4=O)[nH]c3C2)c1 |  |
| 46 nM | COc1ccc(NC(=O)N2CCc3nc(-c4cc5ccccc5[nH]c4=O)[nH]c3C2)cc1 |  |

Reference: ChEMBL document CHEMBL2016553, “Design and synthesis of 3-(4,5,6,7-tetrahydro-3H-imidazo[4,5-c]pyridin-2-yl)-1H-quinolin-2-ones as VEGFR-2 kinase inhibitors” (Bioorg Med Chem Lett, 2012)
